Tests used:
[1] = target: T1, Centromere-associated protein E (Homo sapiens, UniProt Q02224); test: Inhibition of human ATPase activity of CENP-E motor domain assessed as ADP production after 60 mins by ADP-Glo luminescence assay
[2] = target: T1, Centromere-associated protein E; test: Inhibition of ATPase activity of CENP-E motor domain (unknown origin) by high throughput screening assay
[3] = Permeability of the compound at pH 7.4 by PAMPA; type: ADME; conditions: read-out: permeability
In short: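 Passive permeability measured in a parallel artificial membrane permeability assay (PAMPA) system at pH 7.4, reported in nm/sec.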

HeLa = test: Induction of mitotic arrest in human HeLa cells assessed as accumulation of phosphorylated histone H3 after 16 hrs by FACS analysis; type: functional, cell-based
In short: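 HeLa cells scored for phosphorylated histone H3 positive cell count (%) by FACS. EC50 is the concentration giving a response halfway between baseline and maximum p-HH3 positive count.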

T1 sequence (Q02224 whole entry, the tested form may be a part): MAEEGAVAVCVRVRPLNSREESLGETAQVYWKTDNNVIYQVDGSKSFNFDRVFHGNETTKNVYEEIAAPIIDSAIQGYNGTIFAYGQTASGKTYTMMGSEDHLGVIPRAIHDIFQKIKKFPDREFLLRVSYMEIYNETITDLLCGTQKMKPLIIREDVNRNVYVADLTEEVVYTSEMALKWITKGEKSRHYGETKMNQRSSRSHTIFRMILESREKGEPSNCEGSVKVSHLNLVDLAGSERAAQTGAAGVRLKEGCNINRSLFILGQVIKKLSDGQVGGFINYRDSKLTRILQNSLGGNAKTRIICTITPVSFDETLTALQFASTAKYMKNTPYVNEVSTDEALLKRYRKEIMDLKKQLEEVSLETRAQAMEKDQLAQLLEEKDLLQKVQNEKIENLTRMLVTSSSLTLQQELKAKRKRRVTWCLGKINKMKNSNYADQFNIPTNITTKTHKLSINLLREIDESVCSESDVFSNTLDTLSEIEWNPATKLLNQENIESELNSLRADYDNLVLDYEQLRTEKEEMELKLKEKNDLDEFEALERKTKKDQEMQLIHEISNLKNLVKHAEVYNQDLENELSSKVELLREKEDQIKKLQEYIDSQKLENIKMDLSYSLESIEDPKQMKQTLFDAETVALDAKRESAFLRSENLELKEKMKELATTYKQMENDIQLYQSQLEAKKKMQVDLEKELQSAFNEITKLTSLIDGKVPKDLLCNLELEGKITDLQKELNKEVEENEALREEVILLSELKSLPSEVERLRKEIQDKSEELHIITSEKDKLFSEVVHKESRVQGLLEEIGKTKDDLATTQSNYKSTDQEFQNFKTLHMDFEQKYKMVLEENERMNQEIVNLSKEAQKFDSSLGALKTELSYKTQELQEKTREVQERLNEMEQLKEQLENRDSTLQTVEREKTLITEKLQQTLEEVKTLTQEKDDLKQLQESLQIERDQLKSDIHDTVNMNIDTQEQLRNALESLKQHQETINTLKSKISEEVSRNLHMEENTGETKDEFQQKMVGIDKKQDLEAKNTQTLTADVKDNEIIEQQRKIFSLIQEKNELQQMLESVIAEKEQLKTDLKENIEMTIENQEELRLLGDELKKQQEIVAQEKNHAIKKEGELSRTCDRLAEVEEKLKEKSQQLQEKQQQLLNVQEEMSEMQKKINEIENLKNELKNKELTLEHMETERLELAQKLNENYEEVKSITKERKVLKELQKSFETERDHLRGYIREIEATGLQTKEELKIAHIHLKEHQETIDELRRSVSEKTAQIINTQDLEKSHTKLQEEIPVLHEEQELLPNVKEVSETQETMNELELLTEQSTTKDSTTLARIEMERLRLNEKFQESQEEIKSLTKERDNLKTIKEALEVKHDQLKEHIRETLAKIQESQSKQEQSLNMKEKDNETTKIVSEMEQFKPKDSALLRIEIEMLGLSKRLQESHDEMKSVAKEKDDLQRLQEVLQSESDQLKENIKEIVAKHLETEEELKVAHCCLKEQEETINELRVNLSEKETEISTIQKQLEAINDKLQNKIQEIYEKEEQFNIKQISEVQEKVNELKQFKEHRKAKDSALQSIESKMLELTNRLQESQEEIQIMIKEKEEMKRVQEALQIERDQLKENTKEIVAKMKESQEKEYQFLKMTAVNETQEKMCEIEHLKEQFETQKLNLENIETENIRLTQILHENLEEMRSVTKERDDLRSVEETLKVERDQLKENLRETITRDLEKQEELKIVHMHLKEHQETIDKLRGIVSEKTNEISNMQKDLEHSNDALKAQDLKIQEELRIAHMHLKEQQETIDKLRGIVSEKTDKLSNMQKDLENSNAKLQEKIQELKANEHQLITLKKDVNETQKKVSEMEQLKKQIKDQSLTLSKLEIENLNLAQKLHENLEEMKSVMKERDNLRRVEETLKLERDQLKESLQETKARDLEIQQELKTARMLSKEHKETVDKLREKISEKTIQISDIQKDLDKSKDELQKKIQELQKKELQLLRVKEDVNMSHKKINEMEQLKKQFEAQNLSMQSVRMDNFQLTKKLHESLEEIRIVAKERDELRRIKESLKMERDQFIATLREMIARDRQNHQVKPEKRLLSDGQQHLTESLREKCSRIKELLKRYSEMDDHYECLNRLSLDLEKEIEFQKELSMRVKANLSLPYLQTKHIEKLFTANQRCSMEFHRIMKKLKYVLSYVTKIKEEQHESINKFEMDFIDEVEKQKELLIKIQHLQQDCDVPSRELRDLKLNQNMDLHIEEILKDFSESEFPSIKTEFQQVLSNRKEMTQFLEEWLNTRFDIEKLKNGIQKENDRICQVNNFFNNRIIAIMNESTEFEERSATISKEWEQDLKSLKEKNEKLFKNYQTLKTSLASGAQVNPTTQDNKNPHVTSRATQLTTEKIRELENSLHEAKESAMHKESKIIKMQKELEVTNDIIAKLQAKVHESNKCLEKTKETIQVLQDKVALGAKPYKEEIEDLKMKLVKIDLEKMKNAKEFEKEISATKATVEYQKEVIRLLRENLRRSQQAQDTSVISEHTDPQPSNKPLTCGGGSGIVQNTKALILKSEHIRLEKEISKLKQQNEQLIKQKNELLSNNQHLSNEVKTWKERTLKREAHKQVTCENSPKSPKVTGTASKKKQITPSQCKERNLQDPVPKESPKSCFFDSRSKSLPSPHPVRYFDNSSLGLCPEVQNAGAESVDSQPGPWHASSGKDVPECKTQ

Structure (SMILES)	IC50 [1]	also measured
Cc1csc2cc(C(=O)N(CCN(C)C)Cc3ccc(Cl)c(Cl)c3)n(-c3ccc(F)cc3)c12	370 nM	–
CN(Cc1ccc(Cl)c(Cl)c1)C(=O)c1c(-c2ccc(F)cc2)c2cscc2c(=O)n1C	1500 nM	IC50 [2]: 1500 nM
CN(C)CCN(Cc1ccc(Cl)c(Cl)c1)C(=O)c1c(-c2ccc(F)cc2)c2ccccc2n1C	8500 nM	–
CN(C)CCN(Cc1ccc(Cl)c(Cl)c1)C(=O)c1cc2scc(C(F)(F)F)c2n1-c1ccc(F)cc1	140 nM	–
CN(C)CCN(Cc1ccc(Cl)c(Cl)c1)C(=O)c1cc2scc(Br)c2n1-c1ccc(F)cc1	32 nM	Papp [3]: 4.1 ×10⁻⁶ cm/s; EC50 (HeLa): 3000 nM
CN(C)CCN(Cc1ccc(Cl)c(Cl)c1)C(=O)c1c(-c2ccc(F)cc2)c2cscc2c(=O)n1C	100 nM	–
CN(C)CCN(Cc1ccc(Cl)c(Cl)c1)C(=O)c1cc2scc(C#N)c2n1-c1ccc(F)cc1	540 nM	–
CN(C)CCN(Cc1ccc(Cl)c(Cl)c1)C(=O)c1cc2sccc2n1-c1ccc(F)cc1	2000 nM	–
CN(C)CCn1c(C(=O)N(C)Cc2ccc(Cl)c(Cl)c2)c(-c2ccc(F)cc2)c2cscc2c1=O	72 nM	–
CN(C)CCN(Cc1ccc(Cl)c(Cl)c1)C(=O)c1nc2cccc(Br)n2c1-c1ccc(F)cc1	50 nM	Papp [3]: 35.3 ×10⁻⁶ cm/s; EC50 (HeLa): 1540 nM
Cc1c(C(=O)N(CCN(C)C)Cc2ccc(Cl)c(Cl)c2)n(-c2ccc(F)cc2)c2ccccc12	2100 nM	–
CN(Cc1cc(C(F)(F)F)cc(C(F)(F)F)c1)C(=O)c1c(-c2ccc(F)cc2)c2cscc2c(=O)n1C	–	IC50 [2]: 2100 nM
CN(C)CCCn1c(C(=O)N(C)Cc2ccc(Cl)c(Cl)c2)c(-c2ccc(F)cc2)c2cscc2c1=O	300 nM	–
CN(C)CCN(Cc1ccc(Cl)c(Cl)c1)C(=O)c1cc2scc(Cl)c2n1-c1ccc(F)cc1	35 nM	–
CN(Cc1ccc(Cl)c(Cl)c1)C(=O)c1c(-c2ccc(F)cc2)c2cscc2c(=O)n1CCO	1800 nM	–

From ChEMBL document CHEMBL2412977, “Synthetic studies of centromere-associated protein-E (CENP-E) inhibitors: 1.Exploration of fused bicyclic core scaffolds using electrostatic potential map” (Bioorg Med Chem, 2013)
